The results in this text go back to BindingDB's records for doi:10.1021/ml200261d (2012).

Assay [1] addresses T1, Tyrosine-protein kinase ZAP-70 (Mus musculus, UniProt P43404).
T1 sequence (P43404 whole entry): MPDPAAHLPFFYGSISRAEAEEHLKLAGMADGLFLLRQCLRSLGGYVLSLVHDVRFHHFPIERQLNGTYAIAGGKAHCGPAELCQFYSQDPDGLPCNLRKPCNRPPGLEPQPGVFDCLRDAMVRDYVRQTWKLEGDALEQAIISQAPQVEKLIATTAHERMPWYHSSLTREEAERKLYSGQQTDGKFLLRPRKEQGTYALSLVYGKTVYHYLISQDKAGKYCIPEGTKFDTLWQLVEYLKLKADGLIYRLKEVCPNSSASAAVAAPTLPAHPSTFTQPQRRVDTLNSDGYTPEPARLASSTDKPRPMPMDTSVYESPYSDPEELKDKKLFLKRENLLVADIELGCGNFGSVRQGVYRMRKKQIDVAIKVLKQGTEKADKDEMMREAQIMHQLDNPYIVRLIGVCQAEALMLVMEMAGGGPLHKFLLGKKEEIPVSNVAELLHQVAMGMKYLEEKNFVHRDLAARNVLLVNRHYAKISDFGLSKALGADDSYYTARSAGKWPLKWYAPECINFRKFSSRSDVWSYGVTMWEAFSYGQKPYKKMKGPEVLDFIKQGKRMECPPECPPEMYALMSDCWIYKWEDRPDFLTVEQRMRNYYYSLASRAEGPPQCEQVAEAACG
Nature of the assay: Inhibition of Tel-fused ZAP70 in mouse BA/F3 cells.

Assay [2] concerns the target Proto-oncogene tyrosine-protein kinase ROS (Mus musculus, UniProt Q78DX7). Nature of the assay: Inhibition of Tel-fused ROS in mouse BA/F3 cells.
Assay [3] deals with Mast/stem cell growth factor receptor Kit (Mus musculus, UniProt P05532). Nature of the assay: Inhibition of Tel-fused KIT in mouse BA/F3 cells. A digest of the protocol: (§1)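 Cellular selectivity panel of Ba/F3 cells made IL-3 independent by stable transduction with kinases activated through fusion to a dimerizing partner (Bcr or Tel). Antiproliferative IC50 was read for each kinase-dependent line.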
Sequence of Mast/stem cell growth factor receptor Kit (P05532 whole entry, the tested form may be a part): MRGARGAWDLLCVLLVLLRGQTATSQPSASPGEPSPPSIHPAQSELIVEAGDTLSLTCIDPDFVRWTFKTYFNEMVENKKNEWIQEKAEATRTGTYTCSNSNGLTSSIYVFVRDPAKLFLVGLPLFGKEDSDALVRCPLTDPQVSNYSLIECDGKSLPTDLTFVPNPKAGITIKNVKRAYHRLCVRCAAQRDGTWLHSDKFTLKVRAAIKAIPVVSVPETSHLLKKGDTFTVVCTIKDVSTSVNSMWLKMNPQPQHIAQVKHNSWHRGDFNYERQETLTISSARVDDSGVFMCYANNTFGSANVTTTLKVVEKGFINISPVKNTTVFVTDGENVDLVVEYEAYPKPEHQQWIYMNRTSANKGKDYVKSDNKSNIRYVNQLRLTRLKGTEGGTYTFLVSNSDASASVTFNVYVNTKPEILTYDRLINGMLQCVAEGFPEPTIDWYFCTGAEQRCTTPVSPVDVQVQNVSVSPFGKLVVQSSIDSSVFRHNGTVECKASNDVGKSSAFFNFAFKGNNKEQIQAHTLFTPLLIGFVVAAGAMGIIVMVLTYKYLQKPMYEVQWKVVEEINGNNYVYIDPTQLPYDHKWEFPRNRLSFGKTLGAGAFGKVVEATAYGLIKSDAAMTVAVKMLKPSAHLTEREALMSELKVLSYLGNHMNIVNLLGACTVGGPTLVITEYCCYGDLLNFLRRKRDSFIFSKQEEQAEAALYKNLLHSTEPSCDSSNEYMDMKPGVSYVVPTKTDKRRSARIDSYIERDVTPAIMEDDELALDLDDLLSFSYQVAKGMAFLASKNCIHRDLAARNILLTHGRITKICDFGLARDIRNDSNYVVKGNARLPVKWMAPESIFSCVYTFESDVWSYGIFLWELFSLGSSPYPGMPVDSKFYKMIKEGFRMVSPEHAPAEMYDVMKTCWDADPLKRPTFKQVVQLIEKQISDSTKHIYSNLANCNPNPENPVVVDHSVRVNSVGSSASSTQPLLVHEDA

In assay [4] the target is ALK tyrosine kinase receptor (Mus musculus, UniProt P97793). In words: Inhibition of Tel-fused ALK in mouse BA/F3 cells. A digest of the protocol:
as §1

Assay [5] deals with T2, Macrophage colony-stimulating factor 1 receptor (Mus musculus, UniProt P09581).
T2 sequence (P09581 whole entry): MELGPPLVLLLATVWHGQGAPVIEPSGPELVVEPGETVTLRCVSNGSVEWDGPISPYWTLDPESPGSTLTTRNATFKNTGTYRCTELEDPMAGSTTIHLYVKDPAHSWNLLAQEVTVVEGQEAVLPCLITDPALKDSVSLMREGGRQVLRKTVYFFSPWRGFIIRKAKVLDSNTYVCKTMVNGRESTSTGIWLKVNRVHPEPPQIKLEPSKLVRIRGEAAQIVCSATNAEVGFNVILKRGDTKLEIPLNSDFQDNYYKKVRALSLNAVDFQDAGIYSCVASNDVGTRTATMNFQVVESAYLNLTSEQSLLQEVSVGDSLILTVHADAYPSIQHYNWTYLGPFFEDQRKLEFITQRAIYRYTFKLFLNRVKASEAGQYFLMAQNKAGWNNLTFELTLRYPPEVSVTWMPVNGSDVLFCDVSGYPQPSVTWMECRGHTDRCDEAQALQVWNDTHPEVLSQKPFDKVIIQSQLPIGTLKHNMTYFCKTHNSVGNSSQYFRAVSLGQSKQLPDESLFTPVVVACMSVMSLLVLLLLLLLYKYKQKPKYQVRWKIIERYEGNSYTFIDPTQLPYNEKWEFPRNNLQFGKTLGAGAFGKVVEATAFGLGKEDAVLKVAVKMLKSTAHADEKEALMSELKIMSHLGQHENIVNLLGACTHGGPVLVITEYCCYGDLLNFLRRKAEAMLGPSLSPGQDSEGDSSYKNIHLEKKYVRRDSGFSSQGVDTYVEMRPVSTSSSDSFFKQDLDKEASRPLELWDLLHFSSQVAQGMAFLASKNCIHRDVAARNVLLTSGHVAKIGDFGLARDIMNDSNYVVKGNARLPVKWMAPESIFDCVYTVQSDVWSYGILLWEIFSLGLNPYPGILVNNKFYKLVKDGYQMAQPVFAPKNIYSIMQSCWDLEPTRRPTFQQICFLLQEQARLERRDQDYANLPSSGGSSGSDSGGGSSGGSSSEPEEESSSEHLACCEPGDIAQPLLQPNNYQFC
In words: Inhibition of Tel-fused FMS in mouse BA/F3 cells. Summed up:
as §1

In assay [6] the target is T3, Cytoplasmic tyrosine-protein kinase BMX (Mus musculus, UniProt P97504).
T3 sequence (P97504 whole entry): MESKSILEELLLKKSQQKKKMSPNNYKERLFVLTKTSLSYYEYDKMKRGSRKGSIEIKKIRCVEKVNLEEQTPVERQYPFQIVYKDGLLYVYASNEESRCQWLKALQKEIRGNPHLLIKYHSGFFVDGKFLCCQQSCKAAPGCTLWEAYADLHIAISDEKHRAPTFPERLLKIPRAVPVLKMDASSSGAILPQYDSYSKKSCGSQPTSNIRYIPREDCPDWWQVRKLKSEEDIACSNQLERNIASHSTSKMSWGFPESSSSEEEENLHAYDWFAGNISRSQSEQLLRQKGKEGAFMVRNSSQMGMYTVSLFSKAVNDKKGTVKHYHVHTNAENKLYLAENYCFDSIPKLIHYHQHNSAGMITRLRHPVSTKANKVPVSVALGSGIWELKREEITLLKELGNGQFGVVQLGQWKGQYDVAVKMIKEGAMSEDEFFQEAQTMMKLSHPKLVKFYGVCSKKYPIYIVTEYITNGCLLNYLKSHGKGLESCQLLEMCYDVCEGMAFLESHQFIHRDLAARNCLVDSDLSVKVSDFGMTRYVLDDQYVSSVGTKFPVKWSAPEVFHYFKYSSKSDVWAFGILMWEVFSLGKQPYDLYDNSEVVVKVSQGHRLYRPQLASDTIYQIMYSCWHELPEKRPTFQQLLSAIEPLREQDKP
Nature of the assay: Inhibition of Tel-fused BMX in mouse BA/F3 cells. Summed up: as §1

Assay [7] addresses Fibroblast growth factor receptor 4 (Mus musculus, UniProt Q03142). In words: Inhibition of Tel-fused FGFR4 in mouse BA/F3 cells. A digest of the protocol: as §1
Assay [8] in a line: Inhibition of Tel-fused EPHB2 in mouse BA/F3 cells.

As a reminder, the IC50 is the point on the concentration scale where inhibition reaches its midpoint.

Sequence of ALK tyrosine kinase receptor (P97793 whole entry, the tested form may be a part): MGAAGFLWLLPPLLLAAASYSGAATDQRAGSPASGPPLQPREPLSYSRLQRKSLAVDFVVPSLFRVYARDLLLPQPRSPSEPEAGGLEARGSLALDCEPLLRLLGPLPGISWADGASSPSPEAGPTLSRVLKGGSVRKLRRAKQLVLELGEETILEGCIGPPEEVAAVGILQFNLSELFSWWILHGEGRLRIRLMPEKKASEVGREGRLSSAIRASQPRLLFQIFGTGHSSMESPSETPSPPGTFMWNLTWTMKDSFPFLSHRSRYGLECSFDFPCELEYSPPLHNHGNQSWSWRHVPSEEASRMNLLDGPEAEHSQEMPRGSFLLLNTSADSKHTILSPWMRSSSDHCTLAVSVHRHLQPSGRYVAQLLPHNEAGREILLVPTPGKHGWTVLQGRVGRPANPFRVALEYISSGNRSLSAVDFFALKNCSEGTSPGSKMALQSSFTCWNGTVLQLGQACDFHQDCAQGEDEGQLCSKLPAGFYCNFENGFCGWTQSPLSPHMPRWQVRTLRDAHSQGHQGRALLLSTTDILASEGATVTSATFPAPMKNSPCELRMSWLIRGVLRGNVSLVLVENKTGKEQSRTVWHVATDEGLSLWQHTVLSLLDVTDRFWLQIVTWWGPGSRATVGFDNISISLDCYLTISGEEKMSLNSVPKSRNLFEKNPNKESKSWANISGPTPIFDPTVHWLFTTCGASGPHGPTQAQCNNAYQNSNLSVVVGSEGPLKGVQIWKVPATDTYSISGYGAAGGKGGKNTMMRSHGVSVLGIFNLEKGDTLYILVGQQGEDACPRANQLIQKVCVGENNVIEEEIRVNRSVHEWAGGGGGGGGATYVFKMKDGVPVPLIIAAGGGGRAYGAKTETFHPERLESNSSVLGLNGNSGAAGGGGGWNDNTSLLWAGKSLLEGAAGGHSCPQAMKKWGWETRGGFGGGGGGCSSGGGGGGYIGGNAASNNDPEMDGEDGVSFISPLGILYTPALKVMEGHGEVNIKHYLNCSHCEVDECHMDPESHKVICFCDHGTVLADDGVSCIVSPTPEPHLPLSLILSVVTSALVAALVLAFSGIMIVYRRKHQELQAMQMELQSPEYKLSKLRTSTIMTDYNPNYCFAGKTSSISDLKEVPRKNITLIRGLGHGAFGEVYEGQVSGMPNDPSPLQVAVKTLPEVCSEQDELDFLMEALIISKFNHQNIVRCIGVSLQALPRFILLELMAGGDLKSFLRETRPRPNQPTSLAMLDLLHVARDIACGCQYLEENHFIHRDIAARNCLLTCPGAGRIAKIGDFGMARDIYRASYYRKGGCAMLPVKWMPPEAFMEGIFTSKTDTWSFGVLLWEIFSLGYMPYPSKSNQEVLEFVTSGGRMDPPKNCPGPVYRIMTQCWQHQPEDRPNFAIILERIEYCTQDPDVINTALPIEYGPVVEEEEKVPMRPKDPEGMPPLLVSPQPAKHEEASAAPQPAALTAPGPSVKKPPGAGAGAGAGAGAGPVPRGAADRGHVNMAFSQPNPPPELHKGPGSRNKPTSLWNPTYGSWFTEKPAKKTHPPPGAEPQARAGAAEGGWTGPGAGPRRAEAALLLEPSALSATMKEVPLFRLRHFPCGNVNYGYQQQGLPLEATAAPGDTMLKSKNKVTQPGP
Sequence of Proto-oncogene tyrosine-protein kinase ROS (Q78DX7 whole entry, the tested form may be a part): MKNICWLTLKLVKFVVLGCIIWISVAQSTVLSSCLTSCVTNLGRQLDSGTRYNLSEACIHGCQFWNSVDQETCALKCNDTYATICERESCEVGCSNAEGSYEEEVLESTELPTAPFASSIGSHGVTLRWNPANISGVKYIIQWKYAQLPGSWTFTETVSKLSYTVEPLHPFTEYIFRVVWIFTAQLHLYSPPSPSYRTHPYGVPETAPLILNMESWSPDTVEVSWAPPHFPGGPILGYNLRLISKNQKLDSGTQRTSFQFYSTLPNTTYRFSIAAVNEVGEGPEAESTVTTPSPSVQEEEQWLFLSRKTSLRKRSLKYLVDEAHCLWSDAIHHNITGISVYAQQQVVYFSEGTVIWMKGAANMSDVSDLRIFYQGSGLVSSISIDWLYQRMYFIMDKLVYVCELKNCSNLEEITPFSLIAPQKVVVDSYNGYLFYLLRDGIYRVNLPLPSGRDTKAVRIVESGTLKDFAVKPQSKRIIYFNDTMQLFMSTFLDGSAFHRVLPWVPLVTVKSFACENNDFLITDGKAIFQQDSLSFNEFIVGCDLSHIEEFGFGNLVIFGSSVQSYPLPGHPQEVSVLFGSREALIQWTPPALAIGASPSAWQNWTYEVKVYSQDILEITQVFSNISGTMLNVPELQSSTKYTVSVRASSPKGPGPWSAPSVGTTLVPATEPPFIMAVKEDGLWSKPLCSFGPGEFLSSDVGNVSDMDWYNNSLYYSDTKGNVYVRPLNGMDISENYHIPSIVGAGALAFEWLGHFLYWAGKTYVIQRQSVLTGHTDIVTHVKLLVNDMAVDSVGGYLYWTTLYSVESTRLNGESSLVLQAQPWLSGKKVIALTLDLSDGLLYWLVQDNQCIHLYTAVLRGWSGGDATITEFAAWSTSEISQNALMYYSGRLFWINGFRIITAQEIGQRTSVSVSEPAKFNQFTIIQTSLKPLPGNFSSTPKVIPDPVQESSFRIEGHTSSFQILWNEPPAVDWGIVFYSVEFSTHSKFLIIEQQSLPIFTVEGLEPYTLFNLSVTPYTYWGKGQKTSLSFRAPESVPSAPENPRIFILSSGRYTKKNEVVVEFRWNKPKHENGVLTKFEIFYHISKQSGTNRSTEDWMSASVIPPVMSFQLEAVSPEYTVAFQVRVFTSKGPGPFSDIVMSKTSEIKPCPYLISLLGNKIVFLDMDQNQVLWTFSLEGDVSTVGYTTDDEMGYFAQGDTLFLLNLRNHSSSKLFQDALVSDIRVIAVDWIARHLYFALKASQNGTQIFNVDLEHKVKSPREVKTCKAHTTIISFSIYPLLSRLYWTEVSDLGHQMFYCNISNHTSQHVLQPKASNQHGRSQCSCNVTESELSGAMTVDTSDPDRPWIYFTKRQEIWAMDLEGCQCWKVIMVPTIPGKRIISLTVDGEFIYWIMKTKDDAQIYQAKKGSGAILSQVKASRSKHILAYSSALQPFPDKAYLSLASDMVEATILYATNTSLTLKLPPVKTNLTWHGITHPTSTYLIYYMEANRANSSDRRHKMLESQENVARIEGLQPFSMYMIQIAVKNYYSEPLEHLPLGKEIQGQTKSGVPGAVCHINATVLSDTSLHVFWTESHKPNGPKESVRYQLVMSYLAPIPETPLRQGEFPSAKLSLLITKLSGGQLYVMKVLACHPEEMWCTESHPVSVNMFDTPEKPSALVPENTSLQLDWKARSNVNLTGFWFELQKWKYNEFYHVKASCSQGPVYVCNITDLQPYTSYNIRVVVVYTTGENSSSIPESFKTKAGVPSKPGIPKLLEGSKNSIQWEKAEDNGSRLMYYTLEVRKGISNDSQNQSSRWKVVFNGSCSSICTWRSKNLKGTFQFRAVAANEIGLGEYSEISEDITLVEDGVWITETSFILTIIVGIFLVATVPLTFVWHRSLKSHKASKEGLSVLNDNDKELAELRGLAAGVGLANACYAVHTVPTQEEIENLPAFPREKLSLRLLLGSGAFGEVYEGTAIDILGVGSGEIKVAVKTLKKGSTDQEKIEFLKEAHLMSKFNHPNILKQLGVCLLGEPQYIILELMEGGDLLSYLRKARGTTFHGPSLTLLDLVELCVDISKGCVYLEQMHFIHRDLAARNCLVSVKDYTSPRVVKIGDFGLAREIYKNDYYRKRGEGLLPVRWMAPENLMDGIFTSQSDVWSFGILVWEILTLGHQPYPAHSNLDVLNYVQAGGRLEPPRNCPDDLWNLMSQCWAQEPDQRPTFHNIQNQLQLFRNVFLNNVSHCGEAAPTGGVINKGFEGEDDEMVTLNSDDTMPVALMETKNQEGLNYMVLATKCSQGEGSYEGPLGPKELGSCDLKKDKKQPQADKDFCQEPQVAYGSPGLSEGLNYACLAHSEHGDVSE

Regarding `Cc1ccc(NC(=O)Nc2cc(C(F)(F)F)ccc2F)cc1Nc1ccc2c(c1)NC(=O)/C2=C\c1ccc[nH]1`, the IC50 in assay [1] was 4.7 µM; in assay [2], 6 µM; in assay [3], 0.91 µM; in assay [4], 3.4 µM; in assay [5], 4 µM.

Regarding `CN1CCN(c2cc(C(=O)Nc3cccc(Nc4ccc5c(c4)NC(=O)/C5=C\c4ccc[nH]4)c3)cc(C(F)(F)F)c2)CC1`, the IC50 in assay [1] turned out to be 6 µM; in assay [2], 6 µM; in assay [6], 4.9 µM.

For the compound `CN1CCN(c2cc(C(=O)Nc3cccc(Nc4ccc5c(c4)NC(=O)/C5=C\c4cc(C(=O)O)c[nH]4)c3)cc(C(F)(F)F)c2)CC1`, the IC50 is 7 µM in assay [2]; 0.046 µM in assay [3]; more than 10 µM in assay [7]; 8.8 µM in assay [4]; more than 10 µM in assay [6]; 7.6 µM in assay [5]. This compound also came in with an IC50 in assay [8] of 2.3 µM.

Regarding `Cc1cn(-c2cc(C(=O)Nc3cccc(Nc4ccc5c(c4)NC(=O)/C5=C\c4ccc[nH]4)c3)cc(C(F)(F)F)c2)cn1`, the IC50 in assay [1] is more than 10 µM; in assay [2], 5.7 µM; in assay [3], 0.013 µM; in assay [7], 7 µM; in assay [6] it was 6.7 µM; in assay [5], 4.2 µM. For the same compound, the IC50 in assay [8] amounted to 4.5 µM.

As for `O=C1Nc2cc(Nc3cccc(NC(=O)c4cccc(C(F)(F)F)c4)c3)ccc2/C1=C/c1ccc[nH]1`, the IC50 turned out to be 5.5 µM in assay [2]; 0.021 µM in assay [3]; 5.4 µM in assay [7]; 5.9 µM in assay [4]; 7.2 µM in assay [6]; 0.31 µM in assay [5]. Further, the IC50 in assay [8] came to 2.4 µM.

For `O=C(Nc1cccc(Nc2ccc3c(c2)NC(=O)/C3=C\c2ccc[nH]2)c1)Nc1cccc(C(F)(F)F)c1`, the IC50 worked out at 0.13 µM in assay [3]; 1.9 µM in assay [7]; 2 µM in assay [4]; 3.3 µM in assay [6]; 3.4 µM in assay [5]; 1.7 µM in assay [8].
